# Source: PubChem (Sanford-Burnham Center for Chemical Genomics)
# mIAP block: inhibitors of mouse IAP, primary screen, biochemical, luminescence, uHTS. intestinal alkaline phosphatase [Mus musculus]. purified mouse IAP, CDP-Star luminescence, 30 min. inhibition, % at 10 µM. 330,000 tested, 0.2% active. AID 2806, 2010;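 active = inhibition of at least 40% at 10 µM in the primary screen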
# hIAP activ: human IAP activators, primary screen, biochemical, luminescence, uHTS; purified human IAP, CDP-Star luminescence, 30 min; active compounds read high; 1 = vehicle-only enzyme, 0 = enzyme-free background; Intestinal-type alkaline phosphatase (Homo sapiens), P09923; AID 2524, 2010; 330,000 tested, 0.16% active; activation factor at 10 µM;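 active = activation factor of the enzyme at least 2-fold when tested at 20 µM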
# Target sequence (P09923 whole entry, looked up): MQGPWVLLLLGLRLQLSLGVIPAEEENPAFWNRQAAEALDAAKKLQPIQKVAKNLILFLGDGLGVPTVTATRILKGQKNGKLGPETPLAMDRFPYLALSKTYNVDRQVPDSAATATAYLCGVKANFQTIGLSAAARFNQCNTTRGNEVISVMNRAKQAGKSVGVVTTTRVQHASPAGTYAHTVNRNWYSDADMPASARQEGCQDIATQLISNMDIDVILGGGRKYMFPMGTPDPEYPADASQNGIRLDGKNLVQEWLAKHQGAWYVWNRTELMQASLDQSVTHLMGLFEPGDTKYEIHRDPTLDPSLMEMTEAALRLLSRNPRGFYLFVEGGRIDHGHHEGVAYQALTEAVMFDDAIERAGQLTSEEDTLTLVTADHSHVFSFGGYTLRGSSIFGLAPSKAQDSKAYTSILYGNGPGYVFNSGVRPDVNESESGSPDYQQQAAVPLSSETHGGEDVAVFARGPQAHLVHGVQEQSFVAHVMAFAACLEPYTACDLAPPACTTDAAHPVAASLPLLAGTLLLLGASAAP
# bIAP inh: bovine intestinal alkaline phosphatase inhibitors, primary screen, selectivity assay for TNAP inhibitor project, biochemical, bovine IAP, CDP-star luminescence; inhibition, % at 20 µM; alkaline phosphatase, intestinal [Bos taurus]; 190,000 tested, under 10 active; purified bovine IAP, 30 min;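 active = over 50% inhibition of intestinal alkaline phosphatase at 20 µM in the single-dose screen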
#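 System: Purified bovine intestinal alkaline phosphatase (IAP) enzyme | Input: IAP diluted 1/65,000,000 in the well | Also added: CDP-star chemiluminescent phosphatase substrate, 30 µM final | Dosing: 20 µM single dose | Times: Enzyme reaction for 30 min at room temperature | Detection: Luminescence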
# mIAP activ: activators of mouse IAP, primary screen, biochemical, luminescence, uHTS | activation factor at 10 µM | intestinal alkaline phosphatase [Mus musculus] | muIAP, CDP-Star luminescence, 30 min; active compounds read high; 1 = vehicle-only enzyme signal, 0 = enzyme-free wells | AID 2805, 2010 | 330,000 tested, 0.24% active;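 active = activation factor of at least 2 at 20 µM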
#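 Assay system: mouse IAP enzyme; Reagent: CDP-Star chemiluminescent phosphatase substrate; Compound: DMSO-dissolved test compounds; Incubation: 30 min, room temperature; Technique: luminescence from enzymatic CDP-Star hydrolysis; Controls: DMSO-only wells and no-enzyme negative control.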
# bIAP activator: bovine intestinal alkaline phosphatase activators, primary screen, biochemical, bovine IAP, CDP-star luminescence; alkaline phosphatase, intestinal [Bos taurus]; purified bovine IAP, 30 min; active compounds read high; fold of DMSO-control signal, blank-subtracted; activation factor at 20 µM; 200,000 tested, 0.17% active; AID 1016, 2008;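 active = activation factor of 2 or more at 20 µM, a signal rise over negative controls twice the positive control's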
# hIAP block: human IAP inhibitors, primary screen, biochemical, luminescence, uHTS | inhibition, % at 10 µM | 330,000 tested, 0.12% active | Intestinal-type alkaline phosphatase (Homo sapiens), P09923 | purified IAP, CDP-Star luminescence, 30 min | AID 2544, 2010;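 active = inhibition reaching a set limit with compound at 10 µM in the primary screen, cut at about 35% in these data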
# mIAP inh confirm: inhibitors of mouse IAP, confirmation, biochemical, luminescence, single concentration; shares compounds with mIAP block; purified mouse IAP, CDP-Star luminescence, 30 min; inhibition, % at 10 µM; 11,000 tested, 4.7% active;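 active = inhibition of at least 40% at 10 µM in either of the two replicates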
# A number is an active result; . = inactive; / = not tested or not shown. Compounds with a hit are over-represented: about 0.77% of the library has one in this group of screens.
SMILES,mIAP block,hIAP activ,bIAP inh,mIAP activ,bIAP activator,hIAP block,mIAP inh confirm
CN(Cc1ccccc1)C(=O)c1[nH]cnc1C(=O)NCc1ccccc1,.,.,/,.,/,.,/
COCc1cc(=O)n2[nH]c(-c3ccsc3-n3c(C)ccc3C)cc2n1,56.1,.,.,.,.,.,58.2
CC(=O)c1sc(C(=O)O)c(-c2ccco2)c1-c1ccco1,55,.,/,.,/,.,64
S=C(NCc1ccccn1)Nc1cccc(Cl)c1,.,.,.,.,.,.,/
CCCCn1c(N)c(N(CCOC)C(=O)CCS(=O)(=O)c2ccc(Cl)cc2)c(=O)[nH]c1=O,.,.,/,.,/,.,/
NC(=O)c1sc2nc3c(c(-c4ccco4)c2c1N)CCC3,43,.,.,.,.,.,57
CC(NC(=O)Nc1ccc(Cl)cc1)c1ccccc1 (centres undefined),.,.,/,3.3,/,.,.
Cc1nc(NC(=O)c2ccccc2)sc1-c1csc(NCc2ccco2)n1,44.3,.,.,.,.,.,56.2
CC(=C\c1ccco1)/C=C1/SC(=S)N(CC(=O)O)C1=O,50.9,.,/,.,/,.,50.1
CC1(C)OC(=O)C(=Cc2ccc(-c3ccc(S(N)(=O)=O)cc3)o2)C(=O)O1,64,.,.,.,.,.,79
Cc1ccccc1NC(=S)NCCC(c1ccccc1)c1ccccc1,.,.,.,3.7,.,.,.
O=C(c1ccco1)N1CCN(C2CC(=O)N(c3ccc(F)c(Cl)c3)C2=O)CC1 (centres undefined),.,.,/,.,/,.,/
O=C1c2c(O)cc(O)cc2O[C@H](c2ccc(O)c(O)c2)[C@H]1O,51.4,.,/,.,/,.,59.1
CNC(=S)NC1CC2CCC(C1)N2Cc1ccccc1 (centres undefined),.,.,.,.,.,.,/
O=C(CSc1nnc(CNC(=O)c2cccs2)o1)Nc1ccc(F)cc1F,.,.,/,.,/,.,/
CCc1ccc(NC(=O)NC2CCCCCCC2)cc1,.,.,/,2.72,/,.,.
NS(=O)(=O)c1cc(C(=O)NC2CCSc3ccccc32)ccc1Cl (centres undefined),71.5,.,/,.,/,.,84.0
CC(C(=O)Nc1ccc(C(=O)O)c(O)c1)N1C(=O)/C(=C\c2ccco2)SC1=S (centres undefined),61.6,.,/,.,/,.,73.2
NS(=O)(=O)c1ccc2c(c1)oc(=O)c1cc(S(N)(=O)=O)ccc12,48,.,.,.,.,.,57
Cn1cc(Br)c(C(=O)Nc2ncc(Br)s2)n1,.,.,.,.,.,.,/
CCCCC1=CC2=C(c3ccco3)C(=O)C(C)(OC(=O)c3ccc(OC)cc3)C(=O)C2=CN1Cc1ccc2c(c1)OCO2 (centres undefined),44,.,/,.,/,.,50
Cc1ccccc1-c1cc2nc(C)c(Cl)c(=O)n2[nH]1,.,.,/,.,/,.,/
CCN1/C(=C/c2ccc3cc(C)ccc3[n+]2CC)Sc2cc(C)c(C)cc21,.,.,/,.,.,.,/
O=C(CN1C(=O)NC2(CCCCCCC2)C1=O)NCc1ccccc1,.,.,/,.,/,.,/
Cc1cccc(N2CSC3=C(C#N)C(c4ccc(C)o4)CC(=O)N3C2)c1 (centres undefined),58,.,.,.,.,.,63
SMILES,mIAP block,hIAP activ,bIAP inh,mIAP activ,bIAP activator,hIAP block,mIAP inh confirm
Cc1ccc2[nH]c(=O)c(C(c3nnnn3CC3CCCO3)N3CCCc4ccccc43)cc2c1 (centres undefined),50,.,.,.,.,.,60
O=C(NCCCO)c1ccc2nc(-c3ccco3)c(-c3ccco3)nc2c1,/,/,.,/,.,/,/
CC[C@]12c3[nH]c4cc(-c5ccco5)ccc4c3CCN1C(=O)[C@@H](CC(=O)NCCCn1ccnc1)C[C@@H]2C(=O)N1CCN(C(=O)C2CC2)CC1,.,/,/,.,/,/,/
O=C(Nc1ccncc1)Nc1ccc(F)c(Cl)c1,.,.,.,.,.,.,/
CC(C(=O)O)N1C(=O)/C(=C/C=C/c2ccco2)SC1=S (centres undefined),54,.,.,.,.,.,58
O=c1c(OC2OC(CO)C(O)C(O)C2OC2OC(CO)C(O)C(O)C2O)c(-c2ccc(O)cc2)oc2cc(O)cc(O)c12 (centres undefined),43.3,.,/,.,/,.,55.4
Cc1cccc(NC(=S)NC2CC3CCCC(C2)N3CC(C)C)c1 (centres undefined),.,.,.,2.5,.,.,.
Oc1cc(O)c2c(c1)O[C@H](c1ccc(O)c(O)c1)[C@@H](O)C2,77.5,.,/,.,/,.,78.0
C#CCOCCOCCOCCNc1nc(N2CCN(C(=O)CCCCCCCCCCNC(=O)[C@H]([C@@H](C)CC)n3cc(CCCCN=C(N)N)nn3)CC2)nc(N2CCN(C(=O)CCCCCCCCCCNC(=O)[C@H](CCCCN)n3cc(C[C@@H](C)CC)nn3)CC2)n1,.,.,/,3.96,/,.,.
CCOC(=O)c1ccc(NC(=O)NCCc2ccccc2OC)cc1,.,.,.,2.82,.,.,.
O=[N+]([O-])c1cccc(C2(O)COc3ccccc3O2)c1 (centres undefined),.,.,/,.,/,.,/
Oc1ccc(-c2cn3c(n2)SCC3)cc1O,61,.,.,.,.,.,92
CCOP(=O)(OCC)C(NC(=O)Nc1ccc(C)c(Cl)c1)c1ccccc1 (centres undefined),.,.,.,3.4,.,.,.
O=C(CCN1C(=O)/C(=C/c2ccco2)SC1=S)Nc1ccc(O)cc1C(=O)O,69,.,/,.,/,.,78
Cn1nc(-c2ccc(Cl)cc2)cc1NC(=O)CCCC(=O)O,.,.,/,.,/,.,/
S=C(Nc1ccc(Cl)cc1)NC1CC2CCCC(C1)N2C1CCCC1 (centres undefined),.,.,.,.,.,.,/
CC(=O)Nc1ccc(C(=O)NNC(=O)C2C3CCCCC32)cc1 (centres undefined),.,.,/,.,/,.,/
CN(c1ccccc1C(=O)O)S(=O)(=O)c1ccc2c3c(cccc13)C(=O)N2,46.0,.,.,.,.,.,62.0
Cc1ccc(NC(=O)CSCC(=O)NC2=NCCS2)cc1,.,.,/,.,/,.,/
CN(C)C1=NC(=O)/C(=C/c2ccc(-c3ccc(S(N)(=O)=O)cc3)o2)S1,49.9,.,/,.,/,.,49.7
Cc1ccc2oc(C(=O)Nc3nnc(C)s3)c(C)c2c1,.,.,.,.,.,.,/
COc1cc(OC)c2c(c1O)OC(c1ccccc1)CC2=O (centres undefined),53.7,.,.,.,.,.,62.2
CCOc1ccc(NC(=O)NC(C)c2ccc3c(c2)OCO3)cc1 (centres undefined),.,.,/,.,/,.,/
Brc1cccc(C2Nc3cccc4cccc(c34)N2)c1,.,.,/,.,/,.,/
